# Assay results from ChEMBL document CHEMBL3603837, “Indole Glucocorticoid Receptor Antagonists Active in a Model of Dyslipidemia Act via a Unique Association with an Agonist Binding Site” (J Med Chem, 2015).
# Activity calls are given as the source filed them. The calls are words filed in the database; no cut-off is given here.
# Tests used:
# [1] = target: T1, Estrogen receptor (Homo sapiens) (UniProt P03372); experiment: Binding affinity to human estrogen receptor expressed in HEK293 cells by scintillation counting based radioligand competition binding assay; assay type: cell-based
# T1 sequence (whole entry): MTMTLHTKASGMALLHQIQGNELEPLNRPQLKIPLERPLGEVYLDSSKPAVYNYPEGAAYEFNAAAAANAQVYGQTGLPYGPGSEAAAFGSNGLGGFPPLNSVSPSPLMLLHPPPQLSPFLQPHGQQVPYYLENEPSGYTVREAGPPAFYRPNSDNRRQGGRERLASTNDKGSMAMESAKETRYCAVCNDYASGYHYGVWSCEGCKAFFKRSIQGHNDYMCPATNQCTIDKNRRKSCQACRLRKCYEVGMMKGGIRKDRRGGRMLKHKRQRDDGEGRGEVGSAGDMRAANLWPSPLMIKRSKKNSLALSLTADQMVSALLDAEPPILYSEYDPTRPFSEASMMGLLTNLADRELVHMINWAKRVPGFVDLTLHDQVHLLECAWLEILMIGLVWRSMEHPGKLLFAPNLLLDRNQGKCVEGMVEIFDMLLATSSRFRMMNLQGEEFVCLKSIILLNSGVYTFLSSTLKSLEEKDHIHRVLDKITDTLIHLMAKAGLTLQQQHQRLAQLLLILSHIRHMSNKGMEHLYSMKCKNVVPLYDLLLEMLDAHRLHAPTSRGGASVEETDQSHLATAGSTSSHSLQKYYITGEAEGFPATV
# [2] = target: T2, Androgen receptor (Homo sapiens, UniProt P10275); experiment: biochemical
# T2 sequence (P10275 whole entry): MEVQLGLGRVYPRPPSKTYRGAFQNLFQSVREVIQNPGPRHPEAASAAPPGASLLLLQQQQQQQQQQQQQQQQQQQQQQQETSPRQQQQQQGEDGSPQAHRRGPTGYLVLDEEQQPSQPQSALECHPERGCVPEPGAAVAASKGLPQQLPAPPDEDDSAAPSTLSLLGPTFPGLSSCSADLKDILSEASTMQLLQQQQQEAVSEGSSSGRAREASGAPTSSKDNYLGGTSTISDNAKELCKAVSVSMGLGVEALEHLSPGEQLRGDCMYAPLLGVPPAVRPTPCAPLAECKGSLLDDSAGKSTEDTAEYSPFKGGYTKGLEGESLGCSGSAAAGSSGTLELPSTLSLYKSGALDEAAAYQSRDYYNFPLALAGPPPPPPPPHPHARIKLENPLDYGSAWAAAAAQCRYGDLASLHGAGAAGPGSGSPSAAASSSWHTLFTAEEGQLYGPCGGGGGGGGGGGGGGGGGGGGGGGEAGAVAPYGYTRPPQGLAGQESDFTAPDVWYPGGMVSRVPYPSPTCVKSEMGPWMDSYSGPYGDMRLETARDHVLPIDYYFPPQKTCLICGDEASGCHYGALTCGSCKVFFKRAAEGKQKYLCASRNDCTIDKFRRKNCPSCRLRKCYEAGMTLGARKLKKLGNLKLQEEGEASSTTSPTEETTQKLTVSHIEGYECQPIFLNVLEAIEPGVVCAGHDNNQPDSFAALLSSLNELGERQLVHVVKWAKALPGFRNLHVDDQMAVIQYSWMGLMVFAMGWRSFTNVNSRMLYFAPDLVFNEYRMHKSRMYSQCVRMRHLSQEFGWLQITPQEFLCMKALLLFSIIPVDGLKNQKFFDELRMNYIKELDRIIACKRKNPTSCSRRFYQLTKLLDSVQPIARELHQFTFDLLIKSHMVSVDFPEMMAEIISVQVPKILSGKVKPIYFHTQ
# [3] = target: T3, Mineralocorticoid receptor (Homo sapiens, UniProt P08235); experiment: biochemical
# T3 sequence (P08235 whole entry): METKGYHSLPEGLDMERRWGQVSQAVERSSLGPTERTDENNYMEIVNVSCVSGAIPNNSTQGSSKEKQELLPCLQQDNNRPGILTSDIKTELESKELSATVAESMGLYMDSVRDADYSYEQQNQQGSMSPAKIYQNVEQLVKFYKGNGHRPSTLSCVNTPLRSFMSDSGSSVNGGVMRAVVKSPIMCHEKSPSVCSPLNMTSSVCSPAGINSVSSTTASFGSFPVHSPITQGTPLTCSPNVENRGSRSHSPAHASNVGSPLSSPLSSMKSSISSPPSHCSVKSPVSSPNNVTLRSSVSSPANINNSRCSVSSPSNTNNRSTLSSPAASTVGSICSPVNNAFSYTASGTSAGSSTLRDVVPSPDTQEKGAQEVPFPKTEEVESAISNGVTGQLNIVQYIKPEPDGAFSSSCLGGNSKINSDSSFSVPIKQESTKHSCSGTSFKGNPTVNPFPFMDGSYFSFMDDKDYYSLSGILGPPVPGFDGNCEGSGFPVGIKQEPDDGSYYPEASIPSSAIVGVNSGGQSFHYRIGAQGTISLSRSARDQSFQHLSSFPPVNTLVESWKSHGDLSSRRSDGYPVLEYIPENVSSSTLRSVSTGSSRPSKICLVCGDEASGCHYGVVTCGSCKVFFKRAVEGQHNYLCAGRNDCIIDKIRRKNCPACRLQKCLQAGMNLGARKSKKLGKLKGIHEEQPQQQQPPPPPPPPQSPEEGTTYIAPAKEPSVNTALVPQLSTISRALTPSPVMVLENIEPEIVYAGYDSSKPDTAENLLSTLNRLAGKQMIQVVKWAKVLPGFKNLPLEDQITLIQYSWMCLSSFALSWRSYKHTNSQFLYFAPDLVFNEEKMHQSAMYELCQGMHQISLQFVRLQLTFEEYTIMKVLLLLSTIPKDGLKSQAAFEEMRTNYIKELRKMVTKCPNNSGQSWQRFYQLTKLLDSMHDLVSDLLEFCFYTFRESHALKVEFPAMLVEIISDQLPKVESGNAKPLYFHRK
# [4] = target: T4, Glucocorticoid receptor (Homo sapiens) (UniProt P04150); experiment: Displacement of [3H]-dexamethasone from human glucocorticoid receptor expressed in HEK293 cells at 10 uM by scintillation counting based radioligand competition binding assay; assay type: cell-based
# T4 sequence (whole entry): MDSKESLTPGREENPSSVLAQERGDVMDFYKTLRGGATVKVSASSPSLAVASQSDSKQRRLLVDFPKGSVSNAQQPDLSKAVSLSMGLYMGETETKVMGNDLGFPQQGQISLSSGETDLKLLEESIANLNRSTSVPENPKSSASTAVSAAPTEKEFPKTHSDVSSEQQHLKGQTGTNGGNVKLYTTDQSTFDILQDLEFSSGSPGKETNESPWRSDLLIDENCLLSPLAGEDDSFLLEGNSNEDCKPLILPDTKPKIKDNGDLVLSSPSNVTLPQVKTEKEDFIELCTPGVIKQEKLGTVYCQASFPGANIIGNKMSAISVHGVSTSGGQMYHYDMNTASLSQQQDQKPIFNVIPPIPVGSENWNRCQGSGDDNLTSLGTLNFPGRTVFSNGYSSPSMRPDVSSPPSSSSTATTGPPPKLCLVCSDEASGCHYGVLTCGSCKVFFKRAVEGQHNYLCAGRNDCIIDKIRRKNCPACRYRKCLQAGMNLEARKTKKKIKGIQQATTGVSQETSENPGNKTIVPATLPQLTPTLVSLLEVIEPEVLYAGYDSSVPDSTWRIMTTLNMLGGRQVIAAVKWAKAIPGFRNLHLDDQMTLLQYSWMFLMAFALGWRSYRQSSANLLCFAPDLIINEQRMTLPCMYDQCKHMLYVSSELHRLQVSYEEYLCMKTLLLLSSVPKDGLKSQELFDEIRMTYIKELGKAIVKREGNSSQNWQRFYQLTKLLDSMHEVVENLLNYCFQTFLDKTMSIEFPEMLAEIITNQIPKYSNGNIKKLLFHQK
# In short: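 Competition binding with 0.3 nM [3H]-dexamethasone and 20 μg 293-GR lysate per well; nonspecific binding defined with 0.5 μM dexamethasone. Incubated overnight at 4 °C, free ligand removed with charcoal–dextran, then scintillation counting. Percent inhibition at 10 μM was calculated.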
# [5] = test system: Syrian golden hamster; experiment: Reduction in LDL level in high fat and high cholesterol diet fed Syrian golden hamster at 30 mg/kg, po qd for 14 days; assay type: functional; details: Mesocricetus auratus, 336 h
# In short: (§1)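 Groups of Syrian golden hamsters (n = 6) kept on a high fat, high cholesterol diet for 14 days, dosed orally at 30 mg/kg once daily. Plasma HDL and LDL compared against untreated HFHC controls; mean with standard errors.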
# [6] = test system: Syrian golden hamster; experiment: Increase in HDL level in high fat and high cholesterol diet fed Syrian golden hamster at 30 mg/kg, po qd for 14 days; assay type: functional, Mesocricetus auratus; in short: as §1
Structure (SMILES),Activity [1],Ki [2],Ki [3],Activity [4],inhibition in vivo at 30 mg/kg [5],Activity [6]
COc1ccc(F)cc1-c1c[nH]c2c(NC(C)=O)cccc12,inactive,6.12 µM,6.53 µM,–,–,–
CC#C[C@]1(O)CC[C@H]2[C@@H]3CCC4=CC(=O)CCC4=C3[C@@H](c3ccc(N(C)C)cc3)C[C@@]21C [MIFEPRISTONE],inactive,–,–,–,43%,35%

# Second part, led by results:
Activity [1],Ki [2],Ki [3],Activity [4],Structure (SMILES),inhibition in vivo at 30 mg/kg [5],Activity [6]
inactive,–,–,–,COc1ccc(-c2c[nH]c3c(NS(C)(=O)=O)cccc23)cc1F,–,–
inactive,–,–,inactive,Cc1[nH]c2ccccc2c1-c1ccccc1,–,–
inactive,–,–,inactive,COc1cc(F)ccc1-c1c(CN(C)Cc2ccccc2)[nH]c2c([N+](=O)[O-])cc(C(C)C)cc12,–,–
